# In ChEMBL document CHEMBL1153348, “Semi-synthetic analogs of pinitol as potential inhibitors of TNF-alpha cytokine expression in human neutrophils” (2009):
# Calls of active or inactive are those of the source. The rule behind the calls is not given here.
# Tested on: not listed separately
# Assay: Antiinflammatory activity in human neutrophils assessed as inhibition of LPS-induced intracellular TNFalpha expression at 10 ug/mL after 3 hrs by flow cytometry
# Type: functional, Neutrophil
# Parameters: scale not given: the % may be the effect or the level left
# Procedure, shortened: (§1)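 Neutrophils were isolated from human blood: spun at 250g for 20 min, and the platelet-rich layer was discarded. The lower layer was spun at 1800g, and the buffy coat was layered on histopaque and spun at 700g. RBCs were lysed and the cells washed with PBS. Cells were given LPS plus compound for 3 h in a CO2 incubator, permeabilised, stained 30 min in the dark with conjugated anti-TNF-α mAb, and read by flow cytometry.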
row,Structure (SMILES),Activity
1,COc1ccc(C2CNC(=O)C2)cc1OC1CCCC1 (stereo not drawn) [ROLIPRAM],52.85%

# Tested on: Neutrophil (Homo sapiens)
# Assay: Antiinflammatory activity in human neutrophils assessed as inhibition of LPS-induced intracellular TNFalpha expression
row,Structure (SMILES),Activity
1,CO[C@@H]1[C@@H](OC(=O)c2ccccc2)[C@@H](OC(=O)c2ccccc2)[C@H](OC(=O)c2ccccc2)[C@H](OC(=O)c2ccccc2)[C@H]1OC(=O)c1ccccc1,Active
2,CCCC(=O)O[C@H]1[C@H](OC(=O)CCC)[C@H](OC(=O)CCC)[C@@H](OC)[C@H](OC(=O)CCC)[C@H]1OC(=O)CCC,Active
3,CO[C@H]1C(=O)[C@H]2OC(C)(C)O[C@H]2[C@@H]2OC(C)(C)O[C@@H]21,Active

# Tested on: not listed separately
# Assay: Antiinflammatory activity in human neutrophils assessed as inhibition of LPS-induced intracellular TNFalpha expression at 1 ug/mL after 3 hrs by flow cytometry
# Type: functional, Neutrophil
# Parameters: scale not given: the % may be the effect or the level left
# Procedure, shortened: as §1
row,Structure (SMILES),Activity
1,CO[C@@H]1[C@@H](O)[C@@H](O)[C@H](O)[C@H](O)[C@H]1OC(C)=O,2.28%
2,CCO[C@@H]1[C@@H](O)[C@@H](O)[C@H](O)[C@H](O)[C@H]1OC,36.5%
3,CO[C@H]1[C@H](OC(=O)C(C)C)[C@H]2OC(C)(C)O[C@H]2[C@@H]2OC(C)(C)O[C@H]12,20.65%
4,CO[C@H]1[C@H](O)[C@H]2OC(C)(C)O[C@H]2[C@@H]2OC(C)(C)O[C@@H]21,13.09%
5,CO[C@H]1[C@H](O)[C@@H](O)[C@@H](O)[C@H](O)[C@@H]1O [METHYLINOSITOL],30.03%
6,CCC(=O)O[C@@H]1[C@@H](O)[C@@H](O)[C@H](O)[C@H](O)[C@H]1OC,20.91%
7,CO[C@@H]1[C@@H](OC(=O)c2ccccc2)[C@@H](OC(=O)c2ccccc2)[C@H](OC(=O)c2ccccc2)[C@H](OC(=O)c2ccccc2)[C@H]1OC(=O)c1ccccc1,51.71%
8,C=CCO[C@@H]1[C@@H](O)[C@@H](O)[C@H](O)[C@H](O)[C@H]1OC,29.65%
9,CO[C@@H]1[C@@H](OC(C)=O)[C@@H](OC(C)=O)[C@H](OC(C)=O)[C@H](OC(C)=O)[C@H]1OC(C)=O,33.46%
10,CO[C@H]1[C@H](Cl)[C@H]2OC(C)(C)O[C@H]2[C@@H]2OC(C)(C)O[C@@H]21,37.64%
11,CCCC(=O)O[C@H]1[C@H](OC(=O)CCC)[C@H](OC(=O)CCC)[C@@H](OC)[C@H](OC(=O)CCC)[C@H]1OC(=O)CCC,52.47%
12,CCC(=O)O[C@H]1[C@H](OC)[C@H]2OC(C)(C)O[C@H]2[C@@H]2OC(C)(C)O[C@H]12,32.14%
13,CO[C@@H]1[C@@H](OC(C)=O)[C@@H](OC(C)=O)[C@H](O)[C@H](OC(C)=O)[C@H]1OC(C)=O,33.46%
14,CO[C@H]1C(=O)[C@H]2OC(C)(C)O[C@H]2[C@@H]2OC(C)(C)O[C@@H]21,50.57%
15,C=CCO[C@H]1[C@H](OC)[C@H]2OC(C)(C)O[C@H]2[C@@H]2OC(C)(C)O[C@H]12,34.98%
16,CCCC(=O)O[C@H]1[C@H](OC)[C@H]2OC(C)(C)O[C@H]2[C@@H]2OC(C)(C)O[C@H]12,39.54%
17,CCO[C@H]1[C@H](OC)[C@H]2OC(C)(C)O[C@H]2[C@@H]2OC(C)(C)O[C@H]12,38.4%
18,CO[C@H]1[C@H](OC)[C@H]2OC(C)(C)O[C@H]2[C@@H]2OC(C)(C)O[C@H]12,33.33%
19,CCCC(=O)O[C@@H]1[C@@H](O)[C@@H](O)[C@H](O)[C@H](O)[C@H]1OC,8.36%
20,CO[C@H]1[C@H](OC(C)=O)[C@H]2OC(C)(C)O[C@H]2[C@@H]2OC(C)(C)O[C@H]12,42.58%
21,CO[C@@H]1[C@@H](O)[C@@H](O)[C@H](O)[C@H](O)[C@H]1OC,39.16%
22,CCC(=O)O[C@H]1[C@H](OC(=O)CC)[C@H](OC(=O)CC)[C@@H](OC)[C@H](OC(=O)CC)[C@H]1OC(=O)CC,30.79%
23,CO[C@H]1[C@H](OC(C)=O)[C@@H](OC(C)=O)[C@@H](OC(C)=O)[C@H](O)[C@@H]1OC(C)=O,1.14%
24,CO[C@@H]1[C@@H](O)[C@@H](O)[C@H](O)[C@H](O)[C@H]1OC(=O)C(C)C,17.85%
